Our source for the zone of inhibition, Activity and MIC values is ChEMBL document CHEMBL2413060, “Synthesis, biological evaluation and molecular docking studies of some pyrimidine derivatives” (2013).

Values after ≈ are worked out from the molar mass of the structure shown.

Holding throughout (assay type): functional
For assay [1], the system named is Pseudomonas aeruginosa. Description: Antibacterial activity against Pseudomonas aeruginosa ATCC 9027 assessed as diameter of inhibition zone at 1 mg/ml after 24 hrs by cup diffusion method (reference value: 16 mm). Particulars: ATCC 9027, 24 h, read-out: DIZ.
The next assay concerns Staphylococcus aureus. Description: Antibacterial activity against Staphylococcus aureus ATCC 6538P assessed as diameter of inhibition zone at 1 mg/ml after 24 hrs by cup diffusion method (reference value: 15 mm). The following applies: read-out: DIZ.
The test system of the next assay is Candida albicans. The assay can be described thus: Antifungal activity against Candida albicans ATCC 2091 assessed as diameter of inhibition zone at 1 mg/ml after 48 hrs by cup diffusion method (reference value: 22 mm). The following applies: ATCC 2091, 48 h, read-out: DIZ.
In assay [2] the test system is Shigella flexneri. Description: Antibacterial activity against Shigella flexneri ATCC 15391 assessed as diameter of inhibition zone at 1 mg/ml after 24 hrs by cup diffusion method (reference value: 17 mm). The following applies: ATCC 15391, 24 h, read-out: DIZ.
Assay [3] relates to Shigella flexneri. The assay can be described thus: Antibacterial activity against Shigella flexneri ATCC 15391 after 24 hrs by two-fold serial dilution method relative to ofloxacin.
For assay [4], the system named is Shigella flexneri. Description: Antibacterial activity against Shigella flexneri ATCC 15391 after 24 hrs by two-fold serial dilution method. Particulars: ATCC 15391, 24 h. An outline of the steps: (§1)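 Two-fold serial broth dilution in sterile nutrient broth at 500, 250, 125, 62.5, 31.25, 15.63, 7.82 and 3.91 µg/ml, with dimethylformamide ≤2.5%. Organisms were pre-grown 24 h in broth, and 0.1 ml inoculum was added per 5 ml tube. Tubes were incubated at 37°C, 24 h for bacteria and 48 h for fungi. MIC was taken as the lowest concentration giving no turbidity.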

The subject of assay [5] is Pseudomonas aeruginosa. Description: Antibacterial activity against Pseudomonas aeruginosa ATCC 9027 after 24 hrs by two-fold serial dilution method. The following applies: ATCC 9027, 24 h. A digest of the protocol:
as §1

As to `Cn1c(-n2[nH]c3c(c2=O)C(=O)CC(=O)O3)nc(-c2ccco2)c(C#N)c1=O`, the zone of inhibition at 1000 µg/mL was 16 mm with Pseudomonas aeruginosa [1], 15 mm with Staphylococcus aureus, 22 mm in the assay on Candida albicans and 17 mm in the assay with Shigella flexneri [2].
The matching figures for `Cn1c(=O)c(C#N)c(-c2ccccc2)n2c(CC#N)nnc12`: 17 mm, 15 mm, 22 mm and 19 mm.
As to `N#Cc1c(Cl)nc(SCC2CO2)nc1-c1ccco1` (configuration not stated), the zone of inhibition at 1000 µg/mL amounted to 17 mm with Pseudomonas aeruginosa [1], 15 mm in the assay with Staphylococcus aureus, 22 mm with Candida albicans and 18 mm in the assay on Shigella flexneri [2].
`N#Cc1c(-c2ccco2)nc(SCC2CO2)nc1N1CCOCC1` (configuration not stated): the zone of inhibition at 1000 µg/mL in the assay with Pseudomonas aeruginosa [1] worked out at 16 mm; in the assay on Staphylococcus aureus, 15 mm; in the assay on Candida albicans, 22 mm; in the assay with Shigella flexneri [2] it was 17 mm.
For `N#Cc1c(-c2ccc([N+](=O)[O-])cc2)nc(SCC2CO2)[nH]c1=O` (configuration not stated), the zone of inhibition at 1000 µg/mL is 17 mm with Pseudomonas aeruginosa [1], 15 mm in the assay on Staphylococcus aureus, 22 mm with Candida albicans and 17 mm with Shigella flexneri [2].
For `N#Cc1c(-c2ccccc2)nc(SCC(O)CN2CCOCC2)[nH]c1=O` (configuration not stated), the zone of inhibition at 1000 µg/mL in the assay on Pseudomonas aeruginosa [1] turned out to be 16 mm; in the assay with Staphylococcus aureus, 15 mm; in the assay with Candida albicans, 22 mm; in the assay with Shigella flexneri [2], 18 mm.
Consider `N#Cc1c(-c2ccco2)nc(SCC(O)CN2CCOCC2)[nH]c1=O` (configuration not stated), for which the zone of inhibition at 1000 µg/mL in the assay on Pseudomonas aeruginosa [1] worked out at 16 mm; with Staphylococcus aureus, 15 mm; in the assay on Candida albicans, 22 mm; in the assay with Shigella flexneri [2], 18 mm.
The matching figures for `N#Cc1c(Cl)nc(=S)[nH]c1-c1ccc([N+](=O)[O-])cc1`: 16 mm, 15 mm, 22 mm and 17 mm.
For `N#Cc1c(N2CCOCC2)nc(=S)[nH]c1-c1ccc([N+](=O)[O-])cc1`, the zone of inhibition at 1000 µg/mL in the assay on Pseudomonas aeruginosa [1] is 16 mm; in the assay on Staphylococcus aureus, 15 mm; in the assay with Candida albicans it was 22 mm; in the assay on Shigella flexneri [2] it was 18 mm.
As for `COc1ccc(NC(=O)CSc2nc(-c3ccccc3)c(C#N)c(=O)[nH]2)cc1`, the zone of inhibition at 1000 µg/mL stood at 16 mm in the assay with Pseudomonas aeruginosa [1], 15 mm in the assay on Staphylococcus aureus, 22 mm in the assay on Candida albicans and 20 mm with Shigella flexneri [2]. The compound also displayed an Activity in the assay on Shigella flexneri [3] of 60%. In the assay with Shigella flexneri [4], the MIC is 125 µg/mL (≈ 319 µM).
`COc1ccc(NC(=O)CSc2nc(-c3ccco3)c(C#N)c(=O)[nH]2)cc1`: the zone of inhibition at 1000 µg/mL in the assay with Pseudomonas aeruginosa [1] worked out at 16 mm; in the assay on Staphylococcus aureus it was 15 mm; in the assay on Candida albicans, 23 mm; with Shigella flexneri [2], 20 mm. The Activity in the assay on Shigella flexneri [3] is given as 60%. Moreover, in the assay with Shigella flexneri [4], the MIC worked out at 125 µg/mL (≈ 327 µM).
Turning to `Cn1c(N2CCN(Cc3ccccc3)CC2)nc(-c2ccco2)c(C#N)c1=O`, the zone of inhibition at 1000 µg/mL in the assay on Pseudomonas aeruginosa [1] is 17 mm; in the assay with Staphylococcus aureus, 15 mm; with Candida albicans it was 22 mm; with Shigella flexneri [2], 17 mm.
For `Cn1c(-n2[nH]c3c(c2=O)C(=O)CC(=O)O3)nc(-c2ccccc2)c(C#N)c1=O`, the zone of inhibition at 1000 µg/mL with Pseudomonas aeruginosa [1] was 19 mm; in the assay on Staphylococcus aureus, 15 mm; in the assay with Candida albicans, 22 mm; with Shigella flexneri [2] it was 17 mm. The minimal inhibitory concentration (MIC) against Pseudomonas aeruginosa [5] came to 125 µg/mL (≈ 331 µM).
Consider `CC1COc2c(N3CCN(C)CC3)c(F)cc3c(=O)c(C(=O)O)cn1c23` (configuration not stated) [OFLOXACIN], for which the zone of inhibition at 1000 µg/mL with Pseudomonas aeruginosa [1] came out at 43 mm; in the assay on Staphylococcus aureus, 43 mm; in the assay with Shigella flexneri [2] it was 32 mm. Also, the MIC stood at 1.95 µg/mL (≈ 5.4 µM) against Pseudomonas aeruginosa [5] and 7.81 µg/mL (≈ 21.6 µM) in the assay on Shigella flexneri [4].
